Assay results: ChEMBL document CHEMBL4017460, “A Tobramycin Vector Enhances Synergy and Efficacy of Efflux Pump Inhibitors against Multidrug-Resistant Gram-Negative Bacteria” (J Med Chem, 2017)
Calls of active or inactive are those of the source. The calls are words filed in the database; no cut-off is given here.

Key:
[1] = Cytotoxicity against human JIMT1 cells assessed as reduction in cell viability after 24 hrs by MTS assay; assay type: cell-based, JIMT-1
Pseudomonas aeruginosa [2] = assay: Inhibition of RND efflux pump in Pseudomonas aeruginosa isolate 101885 assessed as potentiation of minocycline-induced antibacterial activity by measuring minocycline MIC at 8 ug/ml after 18 to 24 hrs by microbroth dilution assay (reference value: 16 to 32 ug/ml)
In short: (§1)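 Absolute minocycline MIC taken from checkerboard broth dilution with a fixed 8 μg/mL adjuvant. Inoculum was a 0.5 McFarland saline suspension diluted 1:50 in MHB, incubated 37 °C for 18 h. MIC is the lowest concentration with no growth.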

[3] = test system: Pseudomonas aeruginosa PAO1; assay: Inhibition of RND efflux pump in Pseudomonas aeruginosa PAO1 assessed as potentiation of minocycline-induced antibacterial activity by measuring ratio of minocycline MIC after 25 serial passages to minocycline MIC at sub-MIC after 18 to 24 hrs by microbroth dilution assay
Pseudomonas aeruginosa [4] = assay: Inhibition of RND efflux pump in colistin-resistant Pseudomonas aeruginosa isolate 91433 assessed as potentiation of minocycline-induced antibacterial activity by measuring minocycline MIC at 0.25 times antibacterial MIC after 18 to 24 hrs by microbroth dilution assay (reference value: 32 ug/ml)
In short: (§2)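 Checkerboard broth microdilution: antibiotic 2-fold diluted along one axis, adjuvant 2-fold diluted along the other. Overnight culture standardized to 0.5 McFarland in saline, diluted 1:50 in MHB, added to wells, 37 °C for 18 h. MIC is the lowest concentration with no growth. FIC = MIC in combination / MIC alone; FICI = sum of the two FICs; FICI ≤0.5 is synergy.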

[5] = test system: Pseudomonas aeruginosa PAO1; assay: Inhibition of RND efflux pump in Pseudomonas aeruginosa PAO1 assessed as potentiation of minocycline-induced antibacterial activity by measuring fold reduction in minocycline MIC at 8 ug/ml after 18 to 24 hrs by microbroth dilution assay relative to minocycline alone; in short: as §1
Pseudomonas aeruginosa [6] = assay: Inhibition of RND efflux pump in Pseudomonas aeruginosa isolate P264-104354 assessed as potentiation of minocycline-induced antibacterial activity at 0.25 times antibacterial MIC after 18 to 24 hrs by checker board assay
In short: as §2, with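 “in MHB:” for “broth microdilution:”, “test agent” for “adjuvant”, “wells, incubated” for “wells,”, “FIC index” for “FICI”, “both FICs.” for “the two FICs; FICI ≤0.5 is synergy.”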

Pseudomonas aeruginosa [7] = assay: Inhibition of RND efflux pump in Pseudomonas aeruginosa isolate […] assessed as potentiation of minocycline-induced antibacterial activity by measuring minocycline MIC at 0.25 times antibacterial MIC after 18 to 24 hrs by microbroth dilution assay (reference value: 64 ug/ml); settings: isolate P262-104354; in short: as §2
[8] = test system: Pseudomonas aeruginosa PAO1; assay: Inhibition of RND efflux pump in Pseudomonas aeruginosa PAO1 assessed as potentiation of minocycline-induced bactericidal activity up to 1 time antibacterial MIC after 9 hrs by serial dilution assay
[9] = Cytotoxicity against human DU145 cells assessed as reduction in cell viability after 24 hrs by MTS assay; assay type: cell-based, DU-145
[10] = Toxicity in Galleria mellonella assessed as death at 100 mg/kg after 24 hrs relative to control; assay type: organism-based; settings: in vivo, read-out: Activity
Pseudomonas aeruginosa [11] = assay: Inhibition of RND efflux pump in colistin-resistant Pseudomonas aeruginosa isolate 91433 assessed as potentiation of minocycline-induced antibacterial activity at 0.25 times antibacterial MIC after 18 to 24 hrs by checker board assay; in short: as §2
Pseudomonas aeruginosa [12] = assay: Inhibition of RND efflux pump in colistin-resistant Pseudomonas aeruginosa isolate 91433 assessed as potentiation of minocycline-induced antibacterial activity by measuring fold reduction in minocycline MIC at 0.25 times antibacterial MIC after 18 to 24 hrs by microbroth dilution assay; in short: as §2
Pseudomonas aeruginosa [13] = assay: Inhibition of RND efflux pump in colistin-resistant Pseudomonas aeruginosa isolate 91433 assessed as potentiation of minocycline-induced antibacterial activity at 8 ug/ml after 18 to 24 hrs by checker board assay; in short: as §2
Galleria mellonella = assay: Toxicity in Galleria mellonella assessed as death at 200 mg/kg up to 96 hrs; assay type: organism-based; settings: in vivo
Pseudomonas aeruginosa [14] = assay: Antibacterial activity against XDR Pseudomonas aeruginosa isolate P262-101856 infected in Galleria mellonella assessed as protection against bacterial infection by measuring larval death at 75 mg/kg up to 24 hrs relative to control; assay type: functional
In short: (§3)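 G. mellonella larvae infected with 1.0 × 10^5/mL CFU of XDR P. aeruginosa 101856. A single-dose injection of agent, alone or with minocycline, given 2 h post-infection. Survival scored up to 24 h. 15 larvae per experiment from different batches, two experiments per dosage (n = 30). Significance 0 vs 24 h at P ≤ 0.05.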

Pseudomonas aeruginosa [15] = assay: Inhibition of RND efflux pump in colistin-resistant Pseudomonas aeruginosa isolate 91433 assessed as potentiation of minocycline-induced antibacterial activity by measuring fold reduction in minocycline MIC at 8 ug/ml after 18 to 24 hrs by microbroth dilution assay; in short: as §2
Pseudomonas aeruginosa [16] = assay: Inhibition of RND efflux pump in Pseudomonas aeruginosa isolate P264-104354 assessed as potentiation of minocycline-induced antibacterial activity at 8 ug/ml after 18 to 24 hrs by checker board assay
In short: as §2, with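 “in MHB:” for “broth microdilution:”, “test agent” for “adjuvant”, “wells, incubated” for “wells,”, “FIC index” for “FICI”, “both FICs.” for “the two FICs; FICI ≤0.5 is synergy.”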

[17] = Hemolytic activity against ovine erythrocytes at 1000 ug/ml after 30 mins relative to control; assay type: ADME, cell-based, Ovis aries, Erythrocyte; settings: sheep, read-out: Activity
Pseudomonas aeruginosa [18] = assay: Inhibition of RND efflux pump in Pseudomonas aeruginosa isolate […] assessed as potentiation of minocycline-induced antibacterial activity by measuring minocycline MIC at 8 ug/ml after 18 to 24 hrs by microbroth dilution assay (reference value: 64 ug/ml); settings: isolate P262-104354; in short: as §1
[19] = test system: Pseudomonas aeruginosa PAO1; assay: Inhibition of RND efflux pump in Pseudomonas aeruginosa PAO1 assessed as potentiation of minocycline-induced bactericidal activity at 0.5 times antibacterial MIC up to 24 hrs by serial dilution assay
Pseudomonas aeruginosa [20] = assay: (§4) Inhibition of RND efflux pump in XDR Pseudomonas aeruginosa isolate P262-101856 infected in Galleria mellonella assessed as potentiation of minocycline-induced antibacterial activity by measuring larval survival rate at 75 mg/kg co-treated with 75 mg/kg minocycline measured after 24 hrs relative to control; assay type: organism-based; in short: as §3
Pseudomonas aeruginosa [21] = assay: Inhibition of RND efflux pump in colistin-resistant Pseudomonas aeruginosa isolate 91433 assessed as potentiation of minocycline-induced antibacterial activity by measuring minocycline MIC at 8 ug/ml after 18 to 24 hrs by microbroth dilution assay (reference value: 32 ug/ml); in short: as §2
Pseudomonas aeruginosa [22] = assay: as §4, with “37.5” for “75”; assay type: organism-based; in short: as §3

Compound	MIC (Pseudomonas aeruginosa [2])	Ratio [3]	fold change (FC) [5]	fractional inhibitory concentration index (FICI) (Pseudomonas aeruginosa [13])	Activity (Galleria mellonella)	Activity (Pseudomonas aeruginosa [14])	fold change (FC) (Pseudomonas aeruginosa [15])	fractional inhibitory concentration index (FICI) (Pseudomonas aeruginosa [16])	hemolysis at 0.5 h, 1000 ug/ml [17]	MIC (Pseudomonas aeruginosa [18])	inhibition [19]	Survival (Pseudomonas aeruginosa [20])	MIC (Pseudomonas aeruginosa [21])	further results
NC[C@H]1C[C@H](C(=O)N[C@H](CCc2ccccc2)C(=O)Nc2ccc3ccccc3c2)N(CCCCCCCCCCCCO[C@@H]2[C@@H](O[C@H]3O[C@H](CO)[C@@H](O)[C@H](N)[C@H]3O)[C@H](N)C[C@H](N)[C@H]2O[C@H]2O[C@H](CN)[C@@H](O)C[C@H]2N)C1	< 0.125 µg/mL	2	64											CC50 at 24 h [1]: > 30 µM; MIC (Pseudomonas aeruginosa [4]): 0.25 µg/mL; fractional inhibitory concentration index (FICI) (Pseudomonas aeruginosa [6]): 0.25; MIC (Pseudomonas aeruginosa [7]): < 0.5 µg/mL; inhibition [8]: Active; CC50 at 24 h [9]: > 30 µM; mortality at 24 h [10]: 100%; fractional inhibitory concentration index (FICI) (Pseudomonas aeruginosa [11]): 0.16; fold change (FC) (Pseudomonas aeruginosa [12]): 8 to 256
Cl.Cl.Cl.Cl.Cl.Cl.NC[C@H]1O[C@H](O[C@H]2[C@H](OCCCCCCCCCCCCN3CC[C@@H](c4ccc(F)cc4)[C@H](COc4ccc5c(c4)OCO5)C3)[C@@H](O[C@H]3O[C@H](CO)[C@@H](O)[C@H](N)[C@H]3O)[C@H](N)C[C@@H]2N)[C@H](N)C[C@@H]1O	1 µg/mL	2		0.19	Non-Toxic	100%	8 to 256	0.06	≤ 5%	< 0.5 µg/mL	Active	56%	0.25 µg/mL	
Cl.Cl.Cl.Cl.Cl.Cl.Cl.NC[C@H]1O[C@H](O[C@H]2[C@H](OCCCCCCCCCCCCN3CCN(Cc4cccc5ccccc45)CC3)[C@@H](O[C@H]3O[C@H](CO)[C@@H](O)[C@H](N)[C@H]3O)[C@H](N)C[C@@H]2N)[C@H](N)C[C@@H]1O	0.5 µg/mL		16	0.13	Non-Toxic	100%	8 to 256	0.03	≤ 5%	< 0.5 µg/mL	Active	77%	0.25 µg/mL	Survival (Pseudomonas aeruginosa [22]): 10%
